Experiments:
[1] = (§1) Light dose to inactivate 90% of mouse mammary tumor cells (EMT-6) incubated with 1 uM dye for a period of 1 hour.; assay type: functional
How it was run: (§2)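 EMT-6 mouse mammary tumor cells, 15 × 10^3 per well, were grown overnight in Waymouth's with 15% FBS and incubated at 37 °C with dye at 1 µM in Waymouth's 1% FBS (1 h for line 1, 24 h for line 2). Cells were rinsed and exposed to 660-700 nm red light at 10 mW cm-2 (1.5-30 J cm-2). MTT read at 595 nm next day; LD90 extrapolated from survival curves; 8 replicates per light dose, ≥3 experiments.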

Mus musculus [2] = experiment: Medium edema caused with EMT-6 tumor at drug dose 2 umol kg e-1, at light dose 400 J cme-2, and at time period of 24 hr; ++ = Medium edema; assay type: functional, organism-based; conditions: tested as the Zn salt or complex
How it was run: (§3)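 Male BALB/c mice (18-22 g), depilated; 2 × 10^5 EMT-6 cells implanted intradermally on each hind thigh; used 6-8 days later (tumors 3-5 mm diameter, 2-3 mm thick). Dye in PBS given iv (2-20 µmol kg-1); 24 or 48 h later one tumor illuminated with 650-700 nm xenon-lamp light, the other left as control. Edema scored 24 h post-PDT.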

Mus musculus [3] = experiment: Medium edema caused with EMT-6 tumor at drug dose 5 umol kg e-1, at light dose 400 J cme-2, and at time period of 48 hr; ++ = Medium edema; assay type: functional, organism-based; conditions: tested as the Zn salt or complex; how it was run: as §3
Mus musculus [4] = organism: Mus musculus; experiment: Percent regression with EMT-6 Tumor in BALB/c mice at drug dose 5 umol kg e-1, at light dose 400 J cme-2, and at time period of 48 hr.; assay type: functional; how it was run: as §3
Mus musculus [5] = organism: Mus musculus; experiment: Percent necrosis with EMT-6 Tumor in BALB/c mice at drug dose 2 umol kg e-1, at light dose 400 J cme-2, and at time period of 24 hr.; assay type: functional; how it was run: as §3
Mus musculus [6] = organism: Mus musculus; experiment: Percent necrosis with EMT-6 Tumor in BALB/c mice at drug dose 5 umol kg e-1, at light dose 300 J cme-2, and at time period of 24 hr.; assay type: functional; how it was run: as §3
Mus musculus [7] = organism: Mus musculus; experiment: Percent necrosis with EMT-6 Tumor in BALB/c mice at drug dose 5 umol kg e-1, at light dose 400 J cme-2, and at time period of 24 hr.; assay type: functional; how it was run: as §3
Mus musculus [8] = organism: Mus musculus; experiment: Percent necrosis with EMT-6 Tumor in BALB/c mice at drug dose 5 umol kg e-1, at light dose 400 J cme-2, and at time period of 48 hr.; assay type: functional; how it was run: as §3
Mus musculus [9] = organism: Mus musculus; experiment: Percent regression with EMT-6 Tumor in BALB/c mice at drug dose 2 umol kg e-1, at light dose 400 J cme-2, and at time period of 24 hr.; assay type: functional; how it was run: as §3
Mus musculus [10] = organism: Mus musculus; experiment: Percent regression with EMT-6 Tumor in BALB/c mice at drug dose 5 umol kg e-1, at light dose 300 J cme-2, and at time period of 24 hr.; assay type: functional; how it was run: as §3
Mus musculus [11] = organism: Mus musculus; experiment: Percent regression with EMT-6 Tumor in BALB/c mice at drug dose 5 umol kg e-1, at light dose 400 J cme-2, and at time period of 24 hr.; assay type: functional; how it was run: as §3
[12] = (§4) Light dose to inactivate 90% of mouse mammary tumor cells (EMT-6) incubated with 1 uM dye for a period of 24 hour.; assay type: functional; how it was run: as §2
Mus musculus [13] = experiment: Medium edema caused with EMT-6 tumor at drug dose 2 umol kg e-1, at light dose 400 J cme-2, and at time period of 24 hr.; ++ = Medium edema; assay type: functional, organism-based; conditions: tested as the Zn salt or complex; how it was run: as §3
Mus musculus [14] = experiment: Medium edema caused with EMT-6 tumor at drug dose 5 umol kg e-1, at light dose 400 J cme-2, and at time period of 48 hr.; ++ = Medium edema; assay type: functional, organism-based; conditions: tested as the Zn salt or complex; how it was run: as §3
Mus musculus [15] = organism: Mus musculus; experiment: Percent necrosis with EMT-6 Tumor in BALB/c mice at drug dose 5 uMol kg e-1, at light dose 400 J cme-2, and at time period of 24 hr.; assay type: functional; how it was run: as §3
Mus musculus [16] = experiment: Medium edema caused with EMT-6 tumor at drug dose 2 umol kg e-1, at light dose 400 J cme-2, and at time period of 24 hr.; assay type: functional, organism-based; conditions: tested as the Zn salt or complex; how it was run: as §3
Mus musculus [17] = experiment: Medium edema caused with EMT-6 tumor at drug dose 5 umol kg e-1, at light dose 300 J cme-2, and at time period of 24 hr.; ++ = Medium edema; assay type: functional, organism-based; conditions: tested as the Zn salt or complex; how it was run: as §3
Mus musculus [18] = experiment: Medium edema caused with EMT-6 tumor at drug dose 5 umol kg e-1, at light dose 400 J cme-2, and at time period of 24 hr; ++ = Medium edema; assay type: functional, organism-based; conditions: tested as the Zn salt or complex; how it was run: as §3
Mus musculus [19] = organism: Mus musculus; experiment: Percent regression with EMT-6 Tumor in BALB/c mice at drug dose 5 umol kg e-1, at light dose 400 J cme-2, and at time period of 24 hr.
Mus musculus [20] = organism: Mus musculus; experiment: as §1; assay type: functional; conditions: tested as the Zn salt or complex; how it was run: as §2
Mus musculus [21] = experiment: Light […] edema caused with EMT-6 tumor at drug dose 5 umol kg e-1, at light dose 400 J cme-2, and at time period of 24 hr; + = Light edema; assay type: functional, organism-based; conditions: tested as the Zn salt or complex; how it was run: as §3
Mus musculus [22] = organism: Mus musculus; experiment: as §4; assay type: functional; conditions: tested as the Zn salt or complex; how it was run: as §2
[23] = tested as the Zn salt or complex

SMILES	LD90 [1] [J cm**-2]	Regression response (Mus musculus [4]) [%]	Necrosis response (Mus musculus [5]) [%]	Necrosis response (Mus musculus [6]) [%]	Necrosis response (Mus musculus [7]) [%]	Necrosis response (Mus musculus [8]) [%]	Regression response (Mus musculus [9]) [%]	Regression response (Mus musculus [10]) [%]	Regression response (Mus musculus [11]) [%]	LD90 [12] [J cm**-2]	other results
CC(C)(C)c1ccc2cc3c(cc2c1)-c1nc-3nc2[n-]c(nc3nc(nc4[n-]c(n1)c1cc(S(=O)(=O)O)ccc41)-c1cc(S(=O)(=O)O)ccc1-3)c1cc(S(=O)(=O)O)ccc21.[Zn+2]	21	87	60	71	100	87	60	43	86	2.5	Edema (Mus musculus [2]): Medium edema; Edema (Mus musculus [3]): Medium edema
O=S(=O)(O)c1ccc2c(c1)-c1nc-2nc2[n-]c(nc3nc(nc4[n-]c(n1)c1ccc(S(=O)(=O)O)cc41)-c1ccc(S(=O)(=O)O)cc1-3)c1ccc(S(=O)(=O)O)cc21.[Zn+2]	>30	38	12	–	91	50	12	–	–	14	Edema (Mus musculus [13]): Medium edema; Edema (Mus musculus [14]): Medium edema; Regression response (Mus musculus [15]): 91%
CC(C)(C)c1ccc2c(c1)-c1nc-2nc2[n-]c(nc3nc(nc4[n-]c(n1)c1cc(S(=O)(=O)O)ccc41)-c1cc(S(=O)(=O)O)ccc1-3)c1cc(S(=O)(=O)O)ccc21.[Zn+2]	>30	37	50	12	100	37	33	0	90	2.5	Edema (Mus musculus [16]): Medium edema; Edema (Mus musculus [17]): Medium edema
O=S(=O)(O)c1ccc2c(c1)-c1nc-2nc2[n-]c(nc3nc(nc4[n-]c(n1)c1ccc(S(=O)(=O)O)cc41)-c1ccccc1-3)c1ccc(S(=O)(=O)O)cc21.[Zn+2]	29	–	–	–	12	–	–	–	–	5	Edema (Mus musculus [18]): Medium edema; Regression response (Mus musculus [19]): 0%
O=S(=O)(O)c1ccc2c(c1)-c1nc-2nc2[nH]c(nc3nc(nc4[nH]c(n1)c1ccc(S(=O)(=O)O)cc41)-c1nc(-c4ccccc4)c(-c4ccccc4)nc1-3)c1ccc(S(=O)(=O)O)cc21	–	–	–	–	–	–	–	–	–	–	LD90 (Mus musculus [20]): > 30 J cm··-2; Edema (Mus musculus [21]): Light edema; Necrosis response (Mus musculus [7]; [23]): 25%; LD90 (Mus musculus [22]): 19.5 J cm··-2; Regression response (Mus musculus [19]; [23]): 0%
